Bioassay records (PubChem)
Sampled rows, rich in hits. Any-hit rate of the full collection: about 3.5%.
RGS4 block: inhibitors of human RGS4 | B-score at 10 µM | HEK293 M3R/RGS4 inducible, Fluo-4 calcium flux; stronger effect = higher value; triggered by carbachol at its EC20 | 310,000 compounds, 0.45% hits | AID 463165 | P49798;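 active = B-score, a plate-corrected calcium signal, over three deviations above library mean, with baseline fluorescence within five deviations of library mean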;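 note: RGS4 expression induced by doxycycline in cells with stable M3 receptor; B-score is computed from the integrated fluorescence ratio over baseline after carbachol; higher B-score means a larger calcium signal and so more RGS4 inhibition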
Target sequence (P49798 whole entry, looked up): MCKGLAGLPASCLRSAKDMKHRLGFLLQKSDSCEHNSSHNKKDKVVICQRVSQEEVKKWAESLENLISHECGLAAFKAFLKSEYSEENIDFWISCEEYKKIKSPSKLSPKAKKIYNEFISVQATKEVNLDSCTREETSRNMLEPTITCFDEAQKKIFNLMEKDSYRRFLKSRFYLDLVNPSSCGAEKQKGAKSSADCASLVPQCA
RGS4 act: potentiators or activators of RGS4; HEK293 M3R/inducible RGS4, carbachol calcium flux Fluo4; stronger effect = lower value; B-score at 10 µM; 310,000 compounds, 0.92% hits;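 active = B-score of the integrated calcium signal more than 4 SD below the library mean, with starting fluorescence not abnormally high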;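 note: negative B-score means reduced calcium response which marks RGS4 activation or potentiation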
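Assay system: Inducible-RGS4 HEK293 cells carrying M3 receptor | Schedule: Compound preincubation 20 min at room temperature before agonist | Signal: Kinetic calcium fluorescence imaging with Fluo4-AM dye, 2 µM | Read-out basis: B score from integrated fluorescence ratio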
MrgX1 PAM: human MrgX1 positive allosteric modulation, primary screen; AID 588675; Q96LB2; 310,000 compounds, 0.63% hits; MrgX1-HEK293, Fluo-4 calcium flux, FDSS; stronger effect = higher value; B-score at 10 µM;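 active = plate-corrected calcium response at least 3 library SD above typical, normal starting fluorescence, not activating the receptor alone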;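 note: compound read alongside a low EC10 to EC30 dose of BAM8-22 agonist; peak minus trough fluorescence over baseline measured at the second addition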
Target sequence (Q96LB2 whole entry, looked up): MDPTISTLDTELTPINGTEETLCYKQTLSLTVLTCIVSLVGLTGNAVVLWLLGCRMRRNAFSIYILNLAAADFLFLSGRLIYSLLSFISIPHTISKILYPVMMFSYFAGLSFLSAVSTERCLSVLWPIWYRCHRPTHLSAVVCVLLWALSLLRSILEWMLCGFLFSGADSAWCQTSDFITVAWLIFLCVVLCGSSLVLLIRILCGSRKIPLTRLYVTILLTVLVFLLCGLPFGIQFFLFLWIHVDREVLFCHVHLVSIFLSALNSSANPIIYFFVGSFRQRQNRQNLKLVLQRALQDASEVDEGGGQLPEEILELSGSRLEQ
MrgX1 agonist: agonists of human MrgX1 receptor. B-score at 10 µM. MrgX1-HEK293 cells, Fluo-4 calcium fluorescence, agonist mode; stronger effect = higher value. 310,000 compounds, 0.44% hits;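 active = calcium response B-score plate-corrected fluorescence ratio at least 3 library SD, with starting fluorescence B-score inside 5 SD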
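System: HEK293 cells stably expressing human MrgX1 receptor; Dosing: test compound in the initial addition of three; Schedule: overnight plating, then 30 min 37 °C plus 30 min room-temperature dye loading; Detection: kinetic calcium dye fluorescence, Fluo-4 NW; Controls: per-plate positive and negative controls for Z′ factor.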
MrgX1 antagonist: antagonists of human MrgX1 receptor; Q96LB2; MRGX1-HEK293 calcium flux, Fluo-4, BAM8-22 antagonism; stronger effect = lower value; B-score at 10 µM; 310,000 compounds, 1.3% hits; AID 588676;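 active = calcium-response B-score plate-corrected more than 3 library SD below zero, starting fluorescence within 5 deviations, no agonist response on first addition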;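 note: peak minus trough fluorescence over baseline after final BAM8-22 challenge near maximal dose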
* hit, by the source's call.

COC1=C/C(=C/c2c(N)n3nc(CC(=O)N4CCCC4)sc3nc2=O)C=CC1=O was read as RGS4 block inactive, RGS4 act inactive, MrgX1 PAM inactive, MrgX1 agonist inactive and MrgX1 antagonist -5.9*.
`Cc1nnc(SCC(=O)NCC(=O)Nc2ccc(F)c(F)c2F)n1Cc1ccccc1` gave RGS4 block inactive, RGS4 act inactive, MrgX1 PAM inactive, MrgX1 agonist inactive and MrgX1 antagonist inactive.
For Cc1cccc(-n2ncc3c(NCc4ccccc4)ncnc32)c1 the results were RGS4 block inactive, RGS4 act inactive, MrgX1 PAM inactive, MrgX1 agonist inactive and MrgX1 antagonist inactive.
`O=C(O)c1cccc(N2C(=O)c3ccc(Oc4ccc(Cl)cc4)cc3C2=O)c1` gave RGS4 block inactive, RGS4 act inactive, MrgX1 PAM inactive, MrgX1 agonist inactive and MrgX1 antagonist inactive.
COc1ccc(-n2nc3c(c2NC(=O)CCCl)CSC3)cc1 was read as RGS4 block inactive, RGS4 act inactive, MrgX1 PAM inactive, MrgX1 agonist inactive and MrgX1 antagonist inactive.
For O=C(NNS(=O)(=O)c1cc(Cl)c(Cl)cc1Cl)c1cccnc1 the results were RGS4 block inactive, RGS4 act inactive, MrgX1 PAM inactive, MrgX1 agonist inactive and MrgX1 antagonist -9.2*.
Screening CCN(CC)C(=O)NC(c1ccc(C)c(F)c1)C(Cl)(Cl)Cl (centres undefined) returned RGS4 block inactive, RGS4 act inactive, MrgX1 PAM inactive, MrgX1 agonist inactive and MrgX1 antagonist inactive.
`CN(C)CCCN1C(=O)c2cccc3c([N+](=O)[O-])ccc(c23)C1=O` gave MrgX1 PAM inactive, MrgX1 agonist inactive and MrgX1 antagonist -9.4*.
For CCCCNc1c(-c2ccc(OC)c(SC3CCCCC3)c2)nc2cnccn12 the results were RGS4 block inactive, RGS4 act -10*, MrgX1 PAM inactive, MrgX1 agonist inactive and MrgX1 antagonist inactive.
`O=c1c2c(nc3n1CCCCC3)sc1c(O)c(Br)ccc12` gave RGS4 block inactive, RGS4 act inactive, MrgX1 PAM inactive, MrgX1 agonist inactive and MrgX1 antagonist -5.4*.
`COc1ccc(CNC(=O)C(c2ccc(C)cc2)N(Cc2cccs2)C(=O)c2ccc3c(c2)OCCO3)cc1` (centres undefined) gave RGS4 block inactive, RGS4 act -7.5*, MrgX1 PAM inactive, MrgX1 agonist inactive and MrgX1 antagonist inactive.
`COc1ccc(Cc2nnc(SC(C)C(=O)Nc3ccc(C(N)=O)cc3)o2)cc1` (centres undefined) gave RGS4 block inactive, RGS4 act inactive, MrgX1 PAM inactive, MrgX1 agonist inactive and MrgX1 antagonist inactive.
`O=C1C2C3c4ccccc4C(c4ccccc43)C2C(=O)N1CN1CCOCC1` (centres undefined) gave RGS4 block inactive, RGS4 act inactive, MrgX1 PAM inactive, MrgX1 agonist inactive and MrgX1 antagonist inactive.
For O=C(Nc1cccc(Cl)c1)c1cc(N=Nc2ccc([N+](=O)[O-])cc2Cl)ccc1O the results were RGS4 block inactive, RGS4 act inactive, MrgX1 PAM inactive, MrgX1 agonist inactive and MrgX1 antagonist -4.6*.
Screening CC[C@H](C)Cc1cn([C@@H](CCCCNC(=O)OC(C)(C)C)C(=O)NCCCCCCCCCCC(=O)N2CCN(C(=O)OC(C)(C)C)CC2)nn1 returned MrgX1 PAM inactive, MrgX1 agonist inactive and MrgX1 antagonist -7.1*.
C=CCOc1ccccc1CNCCCN1CCOCC1 was read as RGS4 block inactive, RGS4 act inactive, MrgX1 PAM inactive, MrgX1 agonist inactive and MrgX1 antagonist -7.3*.
For CCc1ccccc1NC(=O)c1cccc(NC(=O)/C=C/c2ccco2)c1 the results were RGS4 block inactive, RGS4 act inactive, MrgX1 PAM inactive, MrgX1 agonist inactive and MrgX1 antagonist inactive.
For Cc1c(C(=O)OC(C)C(C)C[N+](C)(C)C)oc2ccccc12 (centres undefined) the results were RGS4 block inactive, RGS4 act -8.4*, MrgX1 PAM inactive, MrgX1 agonist inactive and MrgX1 antagonist inactive.
For COc1cc(=O)[nH]c(SCC(=O)Nc2ccc3ccccc3c2)n1 the results were RGS4 block inactive, RGS4 act inactive, MrgX1 PAM inactive, MrgX1 agonist inactive and MrgX1 antagonist inactive.
`O=C1NC(=O)/C(=C/c2ccc(-c3cccc([N+](=O)[O-])c3)o2)S1` gave RGS4 block inactive, RGS4 act inactive, MrgX1 PAM inactive, MrgX1 agonist inactive and MrgX1 antagonist inactive.
Cc1cc2c(=O)oc(-c3ccccc3Br)nc2s1 was read as RGS4 block inactive and RGS4 act inactive.
Screening COC(=O)COc1ccc(S(=O)(=O)Nc2ccc3c(c2)OCCO3)cc1C returned RGS4 block inactive, RGS4 act inactive, MrgX1 PAM inactive, MrgX1 agonist inactive and MrgX1 antagonist inactive.
O=C(CSc1nnc(COc2ccc(Cl)cc2)o1)NC1CC2CCC1C2 (centres undefined) was read as RGS4 block inactive, RGS4 act inactive, MrgX1 PAM inactive, MrgX1 agonist inactive and MrgX1 antagonist -4.7*.
N#C/C(=C\c1ccc[nH]1)Sc1nc2ccccc2s1 was read as RGS4 block inactive, RGS4 act inactive, MrgX1 PAM inactive, MrgX1 agonist inactive and MrgX1 antagonist inactive.
`Cc1c(NC(=O)C(C)OC(=O)c2ncc(Cl)c(Cl)c2Cl)c(=O)n(-c2ccccc2)n1C` (centres undefined) gave RGS4 block inactive, RGS4 act inactive, MrgX1 PAM inactive, MrgX1 agonist inactive and MrgX1 antagonist inactive.
Screening CCCN1C(=O)/C(=C/c2ccc(N3CCCC3)c(C)c2)NC1=S returned RGS4 block inactive, RGS4 act inactive, MrgX1 PAM inactive, MrgX1 agonist 47* and MrgX1 antagonist inactive.
Screening COc1ccc(C[C@H](C)NC[C@@H](O)c2ccc(O)c(NC=O)c2)cc1 returned RGS4 block inactive, RGS4 act inactive, MrgX1 PAM 7.7*, MrgX1 agonist inactive and MrgX1 antagonist inactive.
CC1=NN(c2ccc(Br)cc2)C(=O)/C1=C/c1cccs1 was read as RGS4 block inactive, RGS4 act inactive, MrgX1 PAM 14*, MrgX1 agonist inactive and MrgX1 antagonist inactive.
For CCn1c(COc2ccccc2)nnc1SCC(=O)Nc1ccc(N2CCOCC2)cc1 the results were RGS4 block inactive, RGS4 act inactive, MrgX1 PAM inactive, MrgX1 agonist inactive and MrgX1 antagonist inactive.
For O=C1NCC(c2ccccc2)C1C(=O)N/N=C\c1ccc(-c2ccc(Cl)c(Cl)c2)o1 (centres undefined) the results were RGS4 block 9*, RGS4 act inactive, MrgX1 PAM inactive, MrgX1 agonist inactive and MrgX1 antagonist inactive.
`CC(=O)NC(NC(=S)Nc1ccc(N=Nc2ccccc2C)cc1C)C(Cl)(Cl)Cl` (centres undefined) gave RGS4 block inactive, RGS4 act inactive, MrgX1 PAM inactive, MrgX1 agonist inactive and MrgX1 antagonist -4.6*.
